Screening data as filed in PubChem BioAssay.
NOD2-RIPK2 inh: NOD2-RIPK2 binding disruptors in cells, primary screen, fluorescence, CHO cells, BLA complementation; Receptor-interacting serine/threonine-protein kinase 2 (Homo sapiens), O43353; CCF4 ratio; inhibition, % at 4.98 µM; hit rate 0.38% among 360,000; AID 624267, 2012; in the data active = inhibition above about 21%;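 also: 0% = vehicle only and 100% = reference blocker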
TLR9-MyD88 block: inhibitors of TLR9-MyD88 association in cells, primary screen, cell-based, CHO, BLA complementation, fluorescence | CCF4 FRET ratio | hit rate 0.21% among 340,000 | Toll-like receptor 9 (Homo sapiens) + Myeloid differentiation primary response protein … | inhibition, % at 4.98 µM | AID 504734, 2011;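 active = inhibition above the mean over all tested compounds plus 3 SD, cut at about 21% in these data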;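 also: 0% = DMSO only wells and 100% = clavulanate BLA inhibitor control wells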
TLR4-MyD88 BLA: inhibitors of TLR4-MyD88 association in cells, primary screen, cell-based, HeLa CL3-4, BLA complementation, FRET ratio; inhibition, % at 8.4 µM; Toll-like receptor 4 (Homo sapiens) + Myeloid differentiation primary response protein …; HeLa CL3-4 TLR4/MyD88 BLA complementation; hit rate 0.18% among 200,000; in the data active = inhibition above about 25%;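 also: 0% = vehicle and 100% = reference inhibitor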
XBP1 UPR activ: activators of adaptive XBP1 UPR arm, primary screen, cell-based, CHO-XBP1 luciferase reporter, luminescence, uHTS | IRE1-XBP1 UPR activation; percent of tunicamycin response, DMSO as zero | activation, % at 20 µM | hit rate 0.33% among 330,000 | AID 463104, 2010;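 active = versus positive control, 20 µM dose yields 30% or more activation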;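 also: 100% = tunicamycin at 10 µg/mL and 0% = DMSO only wells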
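Material: CHO cell line with stable XBP1 luciferase reporter; schedule: 16-18 h cell attachment at 37 °C, then 6 h compound exposure; signal: glow luminescence from Steady-Glo reagent; medium: serum-containing F12 medium, 10% FBS; benchmarks: tunicamycin 10 µg/mL and vehicle-only wells; read-out: percent activation relative to tunicamycin reference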
CHOP inh: inhibitors of CHOP promoter induction, primary screen, cell-based, unfolded protein response, luciferase reporter | inhibition, % at 10 µM | AID 2732, 2010 | hit rate 3.8% among 220,000 | CHO-K1 CHOP-promoter luciferase, tunicamycin-induced, 15-18 h;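 active = compounds that reduced the stress-induced luciferase reporter signal by more than about 70% of percent inhibition, limit read from the data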;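 also: 0% = tunicamycin plus vehicle and 100% = wells without tunicamycin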
CHOP UPR activ: activators of apoptotic CHOP UPR arm, primary screen, cell-based, CHO-CHOP luciferase reporter, luminescence, uHTS. activation, % at 10 µM. AID 449763, 2010. hit rate 0.34% among 330,000. UPR activation; percent of tunicamycin response over DMSO baseline;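 active = at 10 µM dose, activation of 40% or more, normalized to positive control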;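 also: 100% = tunicamycin at 10 µg/mL and 0% = DMSO alone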
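Assay system: CHO cells with stable CHOP pathway luciferase reporter; Buffer or medium: F12 plus 10% serum; Times: 16-18 h cell attachment, then 6 h compound exposure, 37 °C; Signal: luciferase luminescence; Read-out basis: percent activation relative to tunicamycin control; Control set: tunicamycin high control, DMSO low control.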
An asterisk follows results filed as active; . = no result shown. The full list was thinned out, with hits kept by preference.

SMILES	NOD2-RIPK2 inh	TLR9-MyD88 block	TLR4-MyD88 BLA	XBP1 UPR activ	CHOP inh	CHOP UPR activ
CC(C)NC(=O)C1(C)CCCN1C(=O)c1ccccc1Br (stereo not given)	-7	.	.	.	.	.
C[C@@H]1ON(C)[C@H]2C[C@H]3c4cc(-c5cccc(F)c5)ccc4CCN3C(=O)[C@@H]12	-2	-2	.	.	.	.
O=C(COC(=O)C12CC3CC(CC(C3)C1)C2)Nc1ccc(OC(F)F)cc1	-5	-12	-7	4	94*	-2
Cc1cccc(C)c1NC(=O)NS(=O)(=O)c1ccccc1	-1	7	.	.	.	.
CCCc1nc2ccccc2c(C(=O)OCC(=O)Nc2cccc(S(=O)(=O)N3CCOCC3)c2)c1CC	3	-6	6	3	77*	2
COc1ccccc1C(=O)N(Cc1nc(-c2ccc(Cl)cc2)no1)C(C)C	3	5	-3	-3	75*	-2
CCOC1(OCC)C(c2ccc(Cl)cc2)C(C#N)(C#N)C1(OCC)OCC (stereo not given)	-8	-12	4	-3	26	-2
NNC(=O)CN1CCN(c2ncc(C(F)(F)F)cc2Cl)CC1	-14	6	7	1	-4	0
O=C(Cn1nc(-c2ccccc2)c2ccccc2c1=O)NN1CCOCC1	-8	2	.	-1	-6	-1
CCCS(=O)(=O)NC(=O)C1(C)CCCN(C(=O)c2cccc(OC(F)(F)F)c2)C1 (stereo not given)	-9	.	.	.	.	.
Cc1ccc(Sc2ccc(NC(=O)CCl)cc2)c(C)c1	.	.	0	2	84*	20
Cc1oc2ccc(O)c(CN3CCOCC3)c2c1C(=O)c1ccc(Cl)cc1	12	1	2	6	71*	1
COc1ccc2nc(NC(=O)C3CCCN(S(=O)(=O)c4c(C)noc4C)C3)sc2c1 (stereo not given)	-8	1	4	-4	75*	1
Cc1ccccc1OCCCCc1c(C)n[nH]c1C	4	-8	-8	0	85*	2
Cc1ccc(C(O)(c2ccccc2)c2ccccc2C(C)N(C)C)c(C)c1 (stereo not given)	3	8	5	1	96*	0
O=C1c2ccccc2C(=Nc2ccccc2)C1c1cccc(Br)c1 (stereo not given)	-8	2	-14	4	72*	0
C=CCn1c(C)cc(C(=O)CSc2nc3ccccc3o2)c1C	-4	1	-6	-4	74*	1
OCCN1CCN(CC(O)COc2ccc(Cl)cc2)CC1 (stereo not given)	-19	-3	-5	-5	-4	-2
O=C(/C=C/c1ccc(Cl)cc1Cl)N(Cc1ccccc1)C1CCS(=O)(=O)C1 (stereo not given)	.	11	-7	-1	29	1
COc1ccc2cc3cc(C(=O)N4CCN(c5ccccn5)CC4)oc3nc2c1	-12	2	.	-1	.	-1
Cc1ccc(-c2ccc(CN3C(C(C)C)C(=O)N(Cc4cn(Cc5ccco5)nn4)CCS3(=O)=O)cc2)cc1 (stereo not given)	-11	-8	.	.	.	.
CCOc1cc(-c2nc(-c3ccc(C)nc3OC)no2)cc(OCC)c1OCC	-8	10	-1	.	77*	.
Cc1ccc(Nc2cc(C)c3ccc(O)cc3n2)cc1C	0	-3	.	3	79*	2
Cc1ccc(-c2cc(-c3ccccc3Cl)[nH]n2)c(O)c1	0	2	5	2	-23	3
Cc1ccccc1S(=O)(=O)NC(=O)C1(C)CCN1C(=O)c1c(C)noc1C (stereo not given)	5	.	.	.	.	.
Cc1ccc(/C=N/N2CCN(Cc3cccc4ccccc34)CC2)o1	3	-6	-2	-3	72*	0
Cc1ccc(C)c(N2CCN(C3C(=O)Nc4ccccc4-n4nnnc43)CC2)c1 (stereo not given)	-10	.	.	.	.	.
CC(C)c1cc(=O)oc2c3c4c(cc12)CCCN4CCC3	7	1	6	1	28	-1
CC(C)(C)OC(=O)CC(S(=O)(=O)c1ccccc1)S(=O)(=O)c1ccccc1	5	-6	.	.	.	.
